Measurements from ChEMBL document CHEMBL2029325, “Fused piperidines as a novel class of potent and orally available transient receptor potential melastatin type 8 (TRPM8) antagonists” (J Med Chem, 2012).
≈ marks a conversion by molar mass, not a printed value. Calls of active or inactive are those of the source. The calls are words filed in the database; no cut-off is given here.

How the values were obtained:
Rattus norvegicus [1] = assay: Antinociceptive activity in Sprague-Dawley rat assessed as inhibition of icilin-induced wet-dog shakes at 30 mg/kg, po administered 90 mins prior icilin challenge measured for 30 mins; type: functional
How it was run: (§1)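 Male Sprague–Dawley rats (220–300 g, n = 5–13/treatment) were habituated 30 min to the room, then 20 min to an observation cylinder, kept out of sight of other rats. Compound or vehicle (5% Tween 80/Oraplus) given po 90 min before icilin (0.5 mg/kg ip in 100% PEG 400). Wet-dog shakes counted for 30 min afterwards.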

[2] = Cmax in Sprague-Dawley rat at 10 mg/kg, po by LC-MS/MS analysis; type: ADME, organism-based; parameters: dose 10 mg/kg, route oral; details: in vivo
How it was run: (§2)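 Fasted male Sprague–Dawley rats, n = 3, given 10 mg/kg by oral gavage as a suspension in 5% Tween 80/Oraplus. Plasma taken predose and at 0.25, 0.5, 1, 2, 4, 6, 8, 12 and 16 h. Measured by LC/MS/MS; noncompartmental analysis; mean(SD).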

[3] = Volume of distribution at steady state in Sprague-Dawley rat at 2 mg/kg, iv by LC-MS/MS analysis; type: ADME, organism-based; parameters: dose 2 mg/kg, route intravenous; details: in vivo, read-out: Vdss
How it was run: (§3)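 Fed male Sprague–Dawley rats, n = 3, given 2 mg/kg iv in DMSO. Measured by LC/MS/MS; noncompartmental analysis; mean(SD).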

Rattus norvegicus [4] = assay: Antinociceptive activity in Sprague-Dawley rat assessed as inhibition of icilin-induced wet-dog shakes at 3 mg/kg, po administered 90 mins prior icilin challenge measured for 30 mins; type: functional; how it was run: as §1
[5] = Oral bioavailability in Sprague-Dawley rat at 10 mg/kg by LC-MS/MS analysis; type: ADME, organism-based; details: in vivo; how it was run: as §2
Rattus norvegicus [6] = assay: Antinociceptive activity in po dosed Sprague-Dawley rat assessed as inhibition of icilin-induced wet-dog shakes administered 90 mins prior icilin challenge measured for 30 mins; type: functional, organism-based; how it was run: as §1
[7] = AUC (infinity) in Sprague-Dawley rat at 10 mg/kg, po by LC-MS/MS analysis; type: ADME, organism-based; parameters: time infinity, dose 10 mg/kg, route oral; details: plasma; how it was run: as §2
[8] = AUC (infinity) in Sprague-Dawley rat at 2 mg/kg, iv by LC-MS/MS analysis; type: ADME, organism-based; parameters: time infinity, dose 2 mg/kg, route intravenous; details: plasma; how it was run: as §3
Plasma [9] = assay: Plasma concentration in Sprague-Dawley rat at 30 mg/kg, po; type: ADME, organism-based; parameters: dose 30 mg/kg, route oral; details: in vivo
How it was run: (§4)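 Male Sprague–Dawley rats (n = 8 per group) dosed po in 5% Tween 80/Oraplus 90 min before icilin challenge in the wet-dog-shake study. Plasma collected 2 h after oral dosing.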

[10] = Intrinsic clearance in CD1 rat liver microsomes at 1 uM after 30 mins; type: ADME, Microsome; details: read-out: CLH
[11] = target: Transient receptor potential cation channel subfamily M member 8 (Rattus norvegicus, UniProt Q8R455); assay: Antagonist activity at rat TRPM8 expressed in CHO cells assessed as inhibition of icilin-induced Ca2+ influx incubated 2.5 mins prior icilin induction by flash luminometry; type: functional, cell-based
Chain of Transient receptor potential cation channel subfamily M member 8 (Q8R455 whole entry): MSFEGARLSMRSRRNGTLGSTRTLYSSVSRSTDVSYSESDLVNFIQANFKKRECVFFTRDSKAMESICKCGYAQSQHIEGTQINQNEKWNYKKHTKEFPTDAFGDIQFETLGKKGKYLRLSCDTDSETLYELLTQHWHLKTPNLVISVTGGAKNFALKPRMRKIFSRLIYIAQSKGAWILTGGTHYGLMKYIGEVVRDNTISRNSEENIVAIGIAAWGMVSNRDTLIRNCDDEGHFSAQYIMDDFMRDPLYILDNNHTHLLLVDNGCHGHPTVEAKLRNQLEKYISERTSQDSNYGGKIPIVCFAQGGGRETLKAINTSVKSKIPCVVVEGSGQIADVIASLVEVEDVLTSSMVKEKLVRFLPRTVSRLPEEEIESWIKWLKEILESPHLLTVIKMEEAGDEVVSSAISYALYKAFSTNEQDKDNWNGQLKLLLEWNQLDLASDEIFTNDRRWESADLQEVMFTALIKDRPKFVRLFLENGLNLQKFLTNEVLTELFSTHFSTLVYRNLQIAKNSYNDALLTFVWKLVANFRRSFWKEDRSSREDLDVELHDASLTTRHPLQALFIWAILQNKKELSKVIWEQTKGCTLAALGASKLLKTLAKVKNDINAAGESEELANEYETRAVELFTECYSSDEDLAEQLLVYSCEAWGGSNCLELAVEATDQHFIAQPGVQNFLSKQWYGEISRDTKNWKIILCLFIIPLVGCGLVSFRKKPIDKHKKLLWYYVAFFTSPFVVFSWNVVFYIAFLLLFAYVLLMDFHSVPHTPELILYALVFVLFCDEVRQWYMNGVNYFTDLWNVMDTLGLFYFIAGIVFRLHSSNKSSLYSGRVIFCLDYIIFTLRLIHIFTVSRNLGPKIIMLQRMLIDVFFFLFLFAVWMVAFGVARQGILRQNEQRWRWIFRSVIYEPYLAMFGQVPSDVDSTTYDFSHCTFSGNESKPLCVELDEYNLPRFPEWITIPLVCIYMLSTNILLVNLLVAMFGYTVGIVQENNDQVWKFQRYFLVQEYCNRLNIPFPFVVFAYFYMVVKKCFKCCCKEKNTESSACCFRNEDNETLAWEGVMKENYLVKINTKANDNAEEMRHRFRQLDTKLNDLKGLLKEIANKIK
How it was run: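 CHO cells stably expressing rat TRPM8 under a tetracycline-inducible T-REx system, co-transfected with aequorin. Seeded 24 h before assay; expression induced with 0.5 μg/mL tetracycline. Luminescence was read on a CCD-camera luminometer.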

Rattus norvegicus [12] = assay: Antinociceptive activity in Sprague-Dawley rat assessed as inhibition of icilin-induced wet-dog shakes at 100 mg/kg, po administered 90 mins prior icilin challenge measured for 30 mins; type: functional, organism-based; parameters: dose 100 mg/kg; how it was run: as §1
Plasma [13] = assay: Plasma concentration in Sprague-Dawley rat at 100 mg/kg, po; type: ADME, organism-based; parameters: dose 100 mg/kg, route oral; details: in vivo; how it was run: as §4

Compound	microsomal CLint at 1 µM [10] [µL/min/mg]	IC50 [11] [nM]	further results
O=C(Nc1ccc(F)cc1)N1CCc2ccccc2[C@H]1c1ccc(C(F)(F)F)cc1	–	–	inhibition in vivo at 30 mg/kg (Rattus norvegicus [1]): > 80%; Cmax [2]: 265 ng/mL; Vd [3]: 15.3 L/kg; inhibition in vivo at 3 mg/kg (Rattus norvegicus [4]): 30%; bioavailability [5]: 57%; EC50 (Rattus norvegicus [6]): 0.209 µg/mL (≈ 0.504 µM); inhibition (Rattus norvegicus [6]): Dose-dependent effect; AUC(0-inf) [7]: 1750 ng·h/mL; AUC(0-inf) [8]: 763 ng·h/mL; Cp (Plasma [9]): 460 ng/mL
O=C(Cc1ccc(F)cc1)N1CCc2sccc2C1c1ccc(C(F)(F)F)cc1 (centres undefined)	> 399	890	–
FC(F)(F)c1ccc(C2c3ccsc3CCN2Cc2ccccc2)cc1 (centres undefined)	> 399	> 20000	–
O=C(Nc1ccc(F)cc1)N1Cc2ccccc2C1c1ccc(C(F)(F)F)cc1 (centres undefined)	64	340	–
COc1ccc(NC(=O)N2CCc3sccc3C2c2ccc(C(F)(F)F)cc2)cc1 (centres undefined)	203	2320	–
O=C(c1ccccc1F)N1CCc2sccc2C1c1ccc(C(F)(F)F)cc1 (centres undefined)	> 399	510	–
O=C(Nc1ccc(F)cc1)N1CCc2c(F)cccc2C1c1ccc(C(F)(F)F)cc1 (centres undefined)	48	100	–
O=C(Nc1ccccc1)N1CCc2sccc2C1c1ccccc1 (centres undefined)	> 399	1690	–
Cn1cnc2c1CCN(C(=O)Nc1ccc(F)cc1)C2c1ccc(C(F)(F)F)cc1 (centres undefined)	36	260	–
CC1c2ccsc2CCN1C(=O)Nc1ccccc1 (centres undefined)	–	6800	–
O=C(Nc1ccccc1)N1CCc2sccc2C1c1ccccc1F (centres undefined)	> 399	2270	–
CCCC1c2ccsc2CCN1C(=O)Nc1ccccc1 (centres undefined)	> 399	293	–
O=C(Nc1ccc(F)cc1)N1CCc2ccoc2C1c1ccc(C(F)(F)F)cc1 (centres undefined)	164	230	–
O=C(Nc1ccc(F)cc1)N1CCc2nc[nH]c2C1c1ccc(C(F)(F)F)cc1 (centres undefined)	23	1430	–
CC(C)N1CCc2sccc2C1c1ccc(C(F)(F)F)cc1 (centres undefined)	< 14	> 20000	–
O=C(Nc1ccccc1)N1CCc2sccc2C1c1ccccc1C(F)(F)F (centres undefined)	> 399	240	–
O=C(Nc1ccc(F)cc1)N1CCc2ccsc2C1c1ccc(C(F)(F)F)cc1 (centres undefined)	206	150	–
FC(F)(F)c1ccc(C2NCCc3sccc32)cc1 (centres undefined)	> 399	> 20000	–
O=C(Nc1ccc(F)cc1)N1CCCc2ccccc2C1c1ccc(C(F)(F)F)cc1 (centres undefined)	146	> 20000	–
O=C(Nc1ccc(F)cc1)N1CCc2scnc2C1c1ccc(C(F)(F)F)cc1 (centres undefined)	110	93	–
O=C(c1cccc(F)c1)N1CCc2sccc2C1c1ccc(C(F)(F)F)cc1 (centres undefined)	> 399	> 20000	–
O=C(Nc1ccc(F)cc1)N1CCc2occc2C1c1ccc(C(F)(F)F)cc1 (centres undefined)	109	260	–
O=C(Nc1ccc(F)cc1)N1CCCCC1c1ccc(C(F)(F)F)cc1 (centres undefined)	285	2660	–
O=C(N1CCOCC1)N1CCc2sccc2C1c1ccc(C(F)(F)F)cc1 (centres undefined)	> 399	> 20000	–

Compound	microsomal CLint at 1 µM [10] [µL/min/mg]	IC50 [11] [nM]	further results
CC(C)CN1CCc2sccc2C1c1ccc(C(F)(F)F)cc1 (centres undefined)	–	> 20000	–
O=C(Nc1ccccc1)N1CCc2sccc2C1c1ccc(F)cc1 (centres undefined)	> 399	1840	–
CCCC1c2ccsc2CCN1C(=O)Nc1ccc(Cl)cc1 (centres undefined)	> 399	1390	–
O=C(Nc1ccc(F)cc1)N1CCc2cccc(F)c2C1c1ccc(C(F)(F)F)cc1 (centres undefined)	43	790	–
O=C(Nc1ccc(Cl)cc1)N1CCc2sccc2C1c1ccc(C(F)(F)F)cc1 (centres undefined)	162	1630	–
O=C(Nc1ccc(F)cc1)N1CCc2ccccc2[C@@H]1c1ccc(C(F)(F)F)cc1	–	–	Vd [3]: 15.8 L/kg; AUC(0-inf) [8]: 347 ng·h/mL; inhibition (Rattus norvegicus [12]): inactive; Cp (Plasma [13]): 521 ng/mL
O=C(Nc1cccc(F)c1)N1CCc2sccc2C1c1ccc(C(F)(F)F)cc1 (centres undefined)	278	780	–
O=C(Nc1ccc(F)cc1)N1CCn2cccc2C1c1ccc(C(F)(F)F)cc1 (centres undefined)	123	180	–
O=C(Nc1ccc(F)cc1)N1CCc2sccc2C1c1ccc(C(F)(F)F)cc1 (centres undefined)	178	340	–
O=C(Nc1ccccc1)N1CCc2sccc2C1C1CC1 (centres undefined)	> 399	5570	–
O=C(Nc1ccccc1)N1CCc2sccc2C1c1ccc(Cl)cc1 (centres undefined)	> 399	560	–
CC(C)C(=O)N1CCc2sccc2C1c1ccc(C(F)(F)F)cc1 (centres undefined)	> 399	1260	–
O=C(Nc1ccccc1)N1CCc2sccc2C1c1cccc(F)c1 (centres undefined)	> 399	1320	–
O=C(Nc1ccccc1F)N1CCc2sccc2C1c1ccc(C(F)(F)F)cc1 (centres undefined)	342	600	–
O=C(Nc1ccccc1)N1CCc2sccc2C1c1cccc(Cl)c1 (centres undefined)	> 399	2890	–
CC(C)NC(=O)N1CCc2sccc2C1c1ccc(C(F)(F)F)cc1 (centres undefined)	> 399	550	–
O=C(Nc1ccccc1)N1CCc2sccc2C1c1ccc(C(F)(F)F)cc1 (centres undefined)	211	290	–
O=C(Nc1ccccc1)N1CCc2sccc2C1	180	> 20000	–
O=C(Nc1ccc(F)cc1)N1CCc2cc(F)ccc2C1c1ccc(C(F)(F)F)cc1 (centres undefined)	40	302	–
O=C(Nc1ccccc1)N1CCc2sccc2C1c1cccc(C(F)(F)F)c1 (centres undefined)	> 399	1830	–
O=C(Nc1ccc(F)cc1)N1CCc2ccc(F)cc2C1c1ccc(C(F)(F)F)cc1 (centres undefined)	34	190	–
O=C(NC1CC1)N1CCc2sccc2C1c1ccc(C(F)(F)F)cc1 (centres undefined)	> 399	1210	–
O=C(c1ccc(F)cc1)N1CCc2sccc2C1c1ccc(C(F)(F)F)cc1 (centres undefined)	248	> 20000	–
O=C(Nc1ccccc1)N1CCc2sccc2C1c1ccccc1Cl (centres undefined)	> 399	140	–
